Consider nine compounds from ChEMBL document CHEMBL1135685, “Tumor-specific novel taxoid-monoclonal antibody conjugates” (J Med Chem, 2002).

What all share (assay type): functional, cell-based
The subject of one assay is A549. The assay can be described thus: In vitro cytotoxicity of compound against human A549 (non small cell lung) cancer cell line after 72 hr of drug exposure. Conditions: A549, 72 h. The procedure, abridged: (§1)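 Cytotoxicity was measured as an IC50 on a panel of human cancer lines: A431 (epidermoid), A549 (non-small-cell lung), MCF7 (breast) and MCF7-MDR (breast). The parent, unmodified taxoids were tested on the same lines.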

A further assay deals with A-431. The assay can be described thus: In vitro cytotoxicity of compound against human A431 (epidermoid) cancer cell line after 72 hr of drug exposure. Conditions: A-431, 72 h. A digest of the protocol: as §1
The next assay deals with NCI/ADR-RES. Kind of assay: In vitro cytotoxicity of compound against human MCF-7-MDR (breast) cancer cell line after 72 hr of drug exposure. A digest of the protocol: as §1

Bounds are passed on as bounds.

Usually IC50 stands for the concentration that inhibits the measured activity by half. Lower therefore signals higher potency.

Take `CCC(=O)O[C@H]1C(=O)[C@@]2(C)[C@H]([C@H](OC(=O)c3ccccc3)[C@]3(O)C[C@H](OC(=O)[C@H](O)[C@H](C=C(C)C)NC(=O)OC(C)(C)C)C(C)=C1C3(C)C)[C@]1(OC(C)=O)CO[C@@H]1C[C@@H]2O`: the IC50 was 0.1 nM in the assay with A549, 0.09 nM in the assay on A-431 and 2.2 nM in the assay with NCI/ADR-RES.
As for `CSSCCC(=O)O[C@H]1C(=O)[C@@]2(C)[C@H]([C@H](OC(=O)c3ccccc3)[C@]3(O)C[C@H](OC(=O)[C@H](O)[C@H](C=C(C)C)NC(=O)OC(C)(C)C)C(C)=C1C3(C)C)[C@]1(OC(C)=O)CO[C@@H]1C[C@@H]2O`, the IC50 was 0.8 nM in the assay on A549 and 0.5 nM with A-431.
Regarding `CSSCCC(=O)O[C@H]1C[C@H]2OC[C@@]2(OC(C)=O)[C@H]2[C@H](OC(=O)c3ccccc3)[C@]3(O)C[C@H](OC(=O)[C@H](O)[C@H](C=C(C)C)NC(=O)OC(C)(C)C)C(C)=C([C@@H](OC(=O)N4CCOCC4)C(=O)[C@]12C)C3(C)C`, the IC50 in the assay on A-431 is above 3 nM.
For the compound `CCC(=O)O[C@H]1C(=O)[C@]2(C)[C@@H](OC(=O)CCSSC)C[C@H]3OC[C@@]3(OC(C)=O)[C@H]2[C@H](OC(=O)c2ccccc2)[C@]2(O)C[C@H](OC(=O)[C@H](O)[C@H](C=C(C)C)NC(=O)OC(C)(C)C)C(C)=C1C2(C)C`, the IC50 with A-431 stood at 2 nM.
`CCC(=O)O[C@H]1C(=O)[C@@]2(C)[C@H]([C@H](OC(=O)c3ccccc3)[C@]3(O)C[C@H](OC(=O)[C@H](OC(=O)CCSSC)[C@H](C=C(C)C)NC(=O)OC(C)(C)C)C(C)=C1C3(C)C)[C@]1(OC(C)=O)CO[C@@H]1C[C@@H]2O`: the half-maximal inhibitory concentration (IC50) was 0.9 nM in the assay on A549 and above 3 nM with A-431.
For `CSSc1cccc(C(=O)O[C@H]2C(=O)[C@@]3(C)[C@H]([C@H](OC(=O)c4ccccc4)[C@]4(O)C[C@H](OC(=O)[C@H](O)[C@H](C=C(C)C)NC(=O)OC(C)(C)C)C(C)=C2C4(C)C)[C@]2(OC(C)=O)CO[C@@H]2C[C@@H]3O)c1`, in that order: above 3 nM and above 3 nM.
Regarding `CSSc1cccc(C(=O)O[C@H]2[C@@H]3[C@]4(OC(C)=O)CO[C@@H]4C[C@H](O)[C@@]3(C)C(=O)[C@H](OC(C)=O)C3=C(C)[C@@H](OC(=O)[C@H](O)[C@H](C=C(C)C)NC(=O)OC(C)(C)C)C[C@]2(O)C3(C)C)c1`, the IC50 in the assay with A549 and in the assay on A-431 was above 3 nM throughout.
As for `CSSCC(=O)O[C@H]1C(=O)[C@@]2(C)[C@H]([C@H](OC(=O)c3ccccc3)[C@]3(O)C[C@H](OC(=O)[C@H](O)[C@H](C=C(C)C)NC(=O)OC(C)(C)C)C(C)=C1C3(C)C)[C@]1(OC(C)=O)CO[C@@H]1C[C@@H]2O`, the IC50 stood at 0.8 nM in the assay with A549 and 0.7 nM with A-431.
As for `CC(=O)O[C@H]1C(=O)[C@@]2(C)[C@H]([C@H](OC(=O)c3ccccc3)[C@]3(O)C[C@H](OC(=O)[C@H](O)[C@@H](NC(=O)c4ccccc4)c4ccccc4)C(C)=C1C3(C)C)[C@]1(OC(C)=O)CO[C@@H]1C[C@@H]2O` [PACLITAXEL], 299 nM corresponded to half-maximal inhibition in the assay on NCI/ADR-RES (IC50).
